Measured values from PubChem BioAssay AID504907 (The Scripps Research Institute Molecular Screening Center, 2011).

Biological target: Glucose-6-phosphatase catalytic subunit 1 (Homo sapiens) (UniProt P35575)
Assay: endogenous G6PC mRNA suppression, late-stage follow-up, mechanism study for RORA inverse agonist project, cell-based, real-time PCR, fluorescence, assay provider (AID 504907)
Details: HepG2 G6PC mRNA RT-qPCR, 20 h, at 10 µM, stronger effect = lower value
Outline: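 System: HepG2 human hepatoma cells, endogenous G6Pase (G6PC) transcript | Compound dosing: One nominal dose of 10 µM | Timing: 20 h compound exposure of HepG2 cells | Technique: SYBR Green real-time RT-PCR of G6Pase mRNA | Evaluation: Mean fold change in G6Pase mRNA relative to vehicle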

Chain of Glucose-6-phosphatase catalytic subunit 1 (Homo sapiens) (P35575 whole entry, looked up): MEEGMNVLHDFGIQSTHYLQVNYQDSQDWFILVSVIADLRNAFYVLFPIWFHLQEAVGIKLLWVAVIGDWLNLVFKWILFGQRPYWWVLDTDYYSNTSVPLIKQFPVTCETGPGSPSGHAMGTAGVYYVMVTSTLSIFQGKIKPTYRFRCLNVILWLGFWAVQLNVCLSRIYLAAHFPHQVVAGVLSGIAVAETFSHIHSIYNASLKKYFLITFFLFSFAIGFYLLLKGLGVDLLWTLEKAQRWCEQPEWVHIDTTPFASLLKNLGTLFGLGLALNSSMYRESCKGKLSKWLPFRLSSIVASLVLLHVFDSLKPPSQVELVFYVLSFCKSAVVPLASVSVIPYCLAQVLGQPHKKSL

- relative mRNA level (with RORA + RORG siRNA): 0.279
- relative mRNA level (with control siRNA): 0.676
Structure (SMILES): O=S(=O)(Nc1ccc(C(O)(C(F)(F)F)C(F)(F)F)cc1)c1cccs1
